Measured values taken from ChEMBL document CHEMBL4017507 (J Med Chem, 2017).

Tests used:
[1] = test system: CCRF-CEM; experiment: Cytostatic activity human CEM cells assessed as reduction in cell viability after 72 hrs by cell counting method; type: cell-based; details: ccrf-cem, 72 h
Procedure, shortened: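 (5–7.5) × 10^? CEM cells per well were grown with compound for 72 h at 37 °C under humidified CO2. Cells were counted in a Coulter counter.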

[2] = test system: HEL; experiment: Cytotoxicity against human HEL cells assessed as cell growth inhibition by cell counting method; type: cell-based
[3] = Cytotoxicity against human HEL cells assessed as alteration to cell morphology by microscopic analysis; type: cell-based
Procedure, shortened: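 Minimal cytotoxic concentration is the compound concentration giving a microscopically visible alteration of HEL cell morphology, scored in the antiviral assay cultures.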

[4] = test system: Human betaherpesvirus 5; experiment: Antiviral activity against human cytomegalovirus AD-169 infected in human HEL cells assessed as inhibition of virus-induced cytopathic effect; type: functional, cell-based; details: Human betaherpesvirus 5, AD-169, HEL
Procedure, shortened: (§1)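 Confluent HEL fibroblast monolayers were inoculated in 96-well plates with 100 CCID50 of virus in the presence of serially varied compound concentrations. Cytopathicity was scored once untreated infected controls reached full CPE.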

[5] = test system: Human alphaherpesvirus 3; experiment: Antiviral activity against Varicella-Zoster virus OKA infected in human HEL cells assessed as inhibition of virus-induced cytopathic effect; type: functional, cell-based; details: Human alphaherpesvirus 3, strain Oka vaccine
Procedure, shortened: (§2)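 Confluent HEL fibroblast cultures were inoculated with 20 PFU of VZV in the presence of varying compound concentrations. Plaque formation was recorded once untreated infected controls reached completion.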

[6] = test system: MT4; experiment: Cytotoxicity against human MT4 cells assessed as reduction in cell viability by cell counting method; type: cell-based
Procedure, shortened: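 MT-4 cultures, untreated or treated, were assessed with an automated cell counter using propidium iodide staining to enumerate total and dead cells.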

[7] = test system: Human alphaherpesvirus 1; experiment: Antiviral activity against Herpes simplex virus 1 KOS infected in human HEL cells assessed as inhibition of virus-induced cytopathic effect; type: functional, cell-based; details: Human alphaherpesvirus 1, KOS; procedure, shortened: as §1
[8] = test system: Human alphaherpesvirus 1; experiment: Antiviral activity against ACV-resistant thymidine kinase deficient Herpes simplex virus 1 KOS infected in human HEL cells assessed as inhibition of virus-induced cytopathic effect; type: functional, cell-based; details: Human alphaherpesvirus 1, KOS; procedure, shortened: as §1
[9] = test system: Human alphaherpesvirus 2; experiment: Antiviral activity against Herpes simplex virus 2 G infected in human HEL cells assessed as inhibition of virus-induced cytopathic effect; type: functional, cell-based; details: Human alphaherpesvirus 2, strain G; procedure, shortened: as §1
[10] = test system: Human alphaherpesvirus 3; experiment: Antiviral activity against thymidine kinase deficient Varicella-Zoster virus 07-1 infected in human HEL cells assessed as inhibition of virus-induced cytopathic effect; type: functional, cell-based; details: Human alphaherpesvirus 3, 07-1, HEL; procedure, shortened: as §2
[11] = test system: Human immunodeficiency virus 1; experiment: Antiviral activity against HIV1 X4LAI.04 infected in human MT4 cells assessed as decrease in viral replication by p24gag-based luminex assay; type: functional, cell-based; details: Human immunodeficiency virus 1, X4LAI.04, MT4
Procedure, shortened: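 10^6 MT-4 cells were infected with HIV-1 X4LAI.04 (7 ng p24) for 2 h at 37 °C, then washed with PBS and resuspended. Compounds were added and cultures were kept 3 days at 37 °C. Supernatant p24 was measured by bead-based Luminex. Inhibition was calculated as (1 − p24 treated/p24 untreated) × 100, and EC50 was derived from it.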

[12] = test system: Human betaherpesvirus 5; experiment: Antiviral activity against human cytomegalovirus Davis infected in human HEL cells assessed as inhibition of virus-induced cytopathic effect; type: functional, cell-based; details: Human betaherpesvirus 5, Davis; procedure, shortened: as §1

SMILES	CC50 [1] [µM]	CC50 [2] [µM]	MCC [3] [µM]	EC50 [4] [µM]	EC50 [5] [µM]	IC50 [6] [µM]	EC50 [7] [µM]	EC50 [8] [µM]	EC50 [9] [µM]	EC50 [10] [µM]	EC50 [11] [µM]	EC50 [12] [µM]
C[C@H](NP(=O)(OCC(COP(=O)(N[C@@H](C)C(=O)OCc1ccccc1)Oc1ccccc1)OCn1cnc2c(=O)[nH]c(N)nc21)Oc1ccccc1)C(=O)OCc1ccccc1 (some centres not stated)	159	> 100	> 100	44.7	23.3	> 150	3	14.5	2.5	21.3	30	
CC(C)(NP(=O)(OCC(CCn1cnc2c(=O)[nH]c(N)nc21)COP(=O)(NC(C)(C)C(=O)OCc1ccccc1)Oc1cccc2ccccc12)Oc1cccc2ccccc12)C(=O)OCc1ccccc1 (configuration not stated)	> 250	> 100	50 to 100	> 50	> 50	> 150	> 20	> 20	> 20	> 50	> 150	> 50
C[C@H](NP(=O)(OCC(CO)OCn1cnc2c(=O)[nH]c(N)nc21)Oc1ccccc1)C(=O)OCc1ccccc1 (some centres not stated)		≥ 81	> 100	7.9	7.3	20	0.6	3	3	3.2	17	5
C[C@H](NP(=O)(OCC(CCn1cnc2c(=O)[nH]c(N)nc21)COP(=O)(N[C@@H](C)C(=O)OCc1ccccc1)Oc1ccccc1)Oc1ccccc1)C(=O)OCc1ccccc1 (some centres not stated)	76	≥ 100	50 to 100	> 50	16.3	10	> 100	> 100	> 100	41.5	8	> 50
CCC(C)(C)COC(=O)[C@H](C)NP(=O)(OCC(CO)CCn1cnc2c(OC)nc(N)nc21)Oc1cccc2ccccc12 (some centres not stated)	18	28	50 to 100	43	4.4	17	11	≥ 20	10	9.7	24	> 50
CC(C)(NP(=O)(OCC(CO)CCn1cnc2c(=O)[nH]c(N)nc21)Oc1ccccc1)C(=O)OCc1ccccc1 (configuration not stated)	252	> 50	50 to 100	> 50	> 50	> 150	29	100	39	> 50	68	> 50
COC(=O)[C@H](C)NP(=O)(OCC(CO)CCn1cnc2c(OC)nc(N)nc21)Oc1cccc2ccccc12 (some centres not stated)	15	37	50 to 100	32	13	10	> 100	> 100	> 100	25	16	14
COc1nc(N)nc2c1ncn2CCC(CO)COP(=O)(N[C@@H](C)C(=O)OCc1ccccc1)Oc1cccc2ccccc12 (some centres not stated)	27	49	50 to 100	> 50	17	12	38	20	20	23	23	50
CC(C)OC(=O)[C@H](C)NP(=O)(OCC(COP(=O)(N[C@@H](C)C(=O)OC(C)C)Oc1cccc2ccccc12)OCn1cnc2c(=O)[nH]c(N)nc21)Oc1cccc2ccccc12 (some centres not stated)	> 100	> 50	≥ 100	16.3	4.2	6	1.2	≥ 73	1.4	1.1	8.5	2.7
Nc1nc2c(ncn2COCCO)c(=O)[nH]1 [ACYCLOVIR]		787										
C[C@H](NP(=O)(OCC(CCn1cnc2c(=O)[nH]c(N)nc21)COP(=O)(N[C@@H](C)C(=O)OCc1ccccc1)Oc1cccc2ccccc12)Oc1cccc2ccccc12)C(=O)OCc1ccccc1 (some centres not stated)	> 10	> 100	50 to 100	> 50	13.5		> 100	> 100	> 100	> 50		> 50
CC(C)(NP(=O)(OCC(CO)OCn1cnc2c(=O)[nH]c(N)nc21)Oc1ccccc1)C(=O)OCc1ccccc1 (configuration not stated)	> 100	> 100	50 to 100	38.6	7.3	> 150	0.09	0.15	0.3	3.3	> 150	15.8
COc1nc(N)nc2c1ncn2CCC(COP(=O)(N[C@@H](C)C(=O)OCc1ccccc1)Oc1ccccc1)COP(=O)(N[C@@H](C)C(=O)OCc1ccccc1)Oc1ccccc1 (some centres not stated)	19	25	50 to 100	> 50	22	20	100	100	> 100	20	12	37
CC(C)(NP(=O)(OCC(CO)CCn1cnc2c(=O)[nH]c(N)nc21)Oc1cccc2ccccc12)C(=O)OCc1ccccc1 (configuration not stated)		> 100	50 to 100	> 50	20.9	100	75	> 100	52	> 50	95	> 50
COc1nc(N)nc2c1ncn2CCC(CO)COP(=O)(N[C@@H](C)C(=O)OCC(C)(C)C)Oc1cccc2ccccc12 (some centres not stated)	17	7.6	50 to 100	50	2	35	9	15	9	6.2	41	40
C[C@H](NP(=O)(OCC(COP(=O)(N[C@@H](C)C(=O)OCc1ccccc1)Oc1cccc2ccccc12)OCn1cnc2c(=O)[nH]c(N)nc21)Oc1cccc2ccccc12)C(=O)OCc1ccccc1 (some centres not stated)		> 100	50 to 100	27.4	6.2	> 150	1.3	2.5	2.5	4.1		11.2
CC(C)(NP(=O)(OCC(CCn1cnc2c(=O)[nH]c(N)nc21)COP(=O)(NC(C)(C)C(=O)OCc1ccccc1)Oc1ccccc1)Oc1ccccc1)C(=O)OCc1ccccc1 (configuration not stated)	100	> 100	50 to 100	> 50	10.3	30	> 100	> 100	> 100	20.6	19	> 50
CC(C)(NP(=O)(OCC(CO)OCn1cnc2c(=O)[nH]c(N)nc21)Oc1cccc2ccccc12)C(=O)OCc1ccccc1 (configuration not stated)	> 100	> 100	50 to 100	6.6	13	26	0.6	1.4	0.85	> 50	10	4.9
C[C@H](NP(=O)(OCC(CCn1cnc2c(=O)[nH]c(/N=C/N(C)C)nc21)COP(=O)(N[C@@H](C)C(=O)OCc1ccccc1)Oc1ccccc1)Oc1ccccc1)C(=O)OCc1ccccc1 (some centres not stated)	21	47	50 to 100	> 50	29.8	10	> 100	> 100	> 100	28.6	9	> 50
CC(C)(NP(=O)(OCC(COP(=O)(NC(C)(C)C(=O)OCc1ccccc1)Oc1ccccc1)OCn1cnc2c(=O)[nH]c(N)nc21)Oc1ccccc1)C(=O)OCc1ccccc1 (configuration not stated)	47	82	> 50	50	21.7	13	1.5	1.5	2.5	8.3	10	23.6
